Source: ChEMBL document CHEMBL1157144, “Novel 16-membered macrolides modified at C-12 and C-13 positions of midecamycin A1 and miokamycin. Part 1: Synthesis and evaluation of 12,13-carbamate and 12-arylalkylamino-13-hydroxy analogues” (2008)
Values after ≈ are worked out from the molar mass of the structure shown.

What was measured:
Format in all cases: functional
[1] = tested on: Staphylococcus aureus; assay: Antibacterial activity against ermC-inducible resistant Staphylococcus aureus after 20 hrs by agar dilution method
Method in brief: (§1)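 Agar dilution MIC. The inoculum came from a seed culture in Sensitivity test broth. A 5 µl portion of a cell suspension of about 10^6 CFU/ml was inoculated onto Sensitivity disk agar supplemented with 5% horse blood. Plates were incubated at 37 °C for 20 h, then MIC was read.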

[2] = tested on: Moraxella catarrhalis; assay: Antibacterial activity against standard Moraxella catarrhalis after 20 hrs by agar dilution method
Method in brief: (§2)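 MIC by agar dilution. Strains grown on blood agar plates for seed culture. About 5 µl of a suspension of roughly 10^6 CFU/ml spotted onto Sensitivity disk agar with 5% horse blood. Plates incubated at 37 °C for 20 h, then MIC read.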

[3] = tested on: Staphylococcus aureus; assay: Antibacterial activity against ermB-inducible resistant Staphylococcus aureus after 20 hrs by agar dilution method; method in brief: as §1
[4] = tested on: Haemophilus influenzae; assay: Antibacterial activity against susceptible Haemophilus influenzae after 20 hrs by agar dilution method; method in brief: as §2
[5] = tested on: Staphylococcus aureus; assay: Antibacterial activity against susceptible Staphylococcus aureus after 20 hrs by agar dilution method; method in brief: as §1
[6] = tested on: Streptococcus pyogenes; assay: Antibacterial activity against mefE efflux-resistant Streptococcus pyogenes after 20 hrs by agar dilution method
Method in brief: (§3)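 Agar dilution MIC. Streptococcal strains were pre-cultured on blood agar plates. A 5 µl portion of a cell suspension of about 10^6 CFU/ml was inoculated onto Sensitivity disk agar supplemented with 5% horse blood. Plates were incubated at 37 °C for 20 h, then MIC was read.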

[7] = tested on: Staphylococcus aureus; assay: Antibacterial activity against ermA-constitutive resistant Staphylococcus aureus after 20 hrs by agar dilution method; method in brief: as §1
[8] = tested on: Streptococcus pyogenes; assay: Antibacterial activity against ermB-constitutive resistant Streptococcus pyogenes after 20 hrs by agar dilution method; method in brief: as §3
[9] = tested on: Streptococcus pneumoniae; assay: Antibacterial activity against mefE efflux-resistant Streptococcus pneumoniae after 20 hrs by agar dilution method; method in brief: as §3
[10] = tested on: Streptococcus pyogenes; assay: Antibacterial activity against standard Streptococcus pyogenes after 20 hrs by agar dilution method; method in brief: as §2
[11] = tested on: Streptococcus pneumoniae; assay: Antibacterial activity against ermB-inducible resistant Streptococcus pneumoniae after 20 hrs by agar dilution method; method in brief: as §3
[12] = tested on: Haemophilus influenzae; assay: Antibacterial activity against standard Haemophilus influenzae after 20 hrs by agar dilution method; method in brief: as §2
[13] = tested on: Staphylococcus aureus; assay: Antibacterial activity against standard Staphylococcus aureus after 20 hrs by agar dilution method; method in brief: as §1
[14] = tested on: Streptococcus pneumoniae; assay: Antibacterial activity against susceptible Streptococcus pneumoniae after 20 hrs by agar dilution method; method in brief: as §2
[15] = tested on: Streptococcus pneumoniae; assay: Antibacterial activity against ermB-constitutive resistant Streptococcus pneumoniae after 20 hrs by agar dilution method; method in brief: as §3

## CCC(=O)O[C@@H]1CC(=O)O[C@H](C)C[C@H](O)[C@H](N(C)CCCc2ccccc2)/C=C/[C@H](OC(C)=O)[C@H](C)C[C@H](CC=O)[C@H](O[C@@H]2O[C@H](C)[C@@H](O[C@H]3C[C@@](C)(OC(C)=O)[C@@H](OC(=O)CC)[C@H](C)O3)[C@H](N(C)C)[C@H]2O)[C@H]1OC
[1]
  MIC: 0.39 µg/mL (≈ 0.367 µM)
[2]
  MIC: 0.39 µg/mL (≈ 0.367 µM)
[3]
  MIC: 0.2 µg/mL (≈ 0.188 µM)
[4]
  MIC: 25 µg/mL (≈ 23.5 µM)
[5]
  MIC: 0.39 µg/mL (≈ 0.367 µM)
[6]
  MIC: 0.1 µg/mL (≈ 0.094 µM)
[7]
  MIC: > 100 µg/mL
[8]
  MIC: 50 µg/mL (≈ 47 µM)
[9]
  MIC: 0.1 µg/mL (≈ 0.094 µM)
[10]
  MIC: 0.05 µg/mL (≈ 0.047 µM)
[11]
  MIC: 1.56 µg/mL (≈ 1.47 µM)
[12]
  MIC: 3.13 µg/mL (≈ 2.94 µM)
[13]
  MIC: 0.39 µg/mL (≈ 0.367 µM)
[14]
  MIC: 0.05 µg/mL (≈ 0.047 µM)
[15]
  MIC: > 100 µg/mL

## CCC(=O)O[C@@H]1CC(=O)O[C@H](C)C[C@H](O)[C@H](N(C)CCCc2cccc3ccccc23)/C=C/[C@H](OC(C)=O)[C@H](C)C[C@H](CC=O)[C@H](O[C@@H]2O[C@H](C)[C@@H](O[C@H]3C[C@@](C)(O)[C@@H](OC(=O)CC)[C@H](C)O3)[C@H](N(C)C)[C@H]2O)[C@H]1OC
[1]
  MIC: 0.78 µg/mL (≈ 0.728 µM)
[2]
  MIC: 0.78 µg/mL (≈ 0.728 µM)
[3]
  MIC: 3.13 µg/mL (≈ 2.92 µM)
[4]
  MIC: 25 µg/mL (≈ 23.3 µM)
[5]
  MIC: 0.39 µg/mL (≈ 0.364 µM)
[6]
  MIC: 0.2 µg/mL (≈ 0.187 µM)
[7]
  MIC: > 100 µg/mL
[8]
  MIC: 50 µg/mL (≈ 46.7 µM)
[9]
  MIC: 0.1 µg/mL (≈ 0.0933 µM)
[10]
  MIC: 0.1 µg/mL (≈ 0.0933 µM)
[11]
  MIC: 6.25 µg/mL (≈ 5.83 µM)
[12]
  MIC: 6.25 µg/mL (≈ 5.83 µM)
[13]
  MIC: 0.39 µg/mL (≈ 0.364 µM)
[14]
  MIC: 0.1 µg/mL (≈ 0.0933 µM)
[15]
  MIC: 50 µg/mL (≈ 46.7 µM)

## CCC(=O)O[C@@H]1CC(=O)O[C@H](C)C[C@H](O)[C@H](N(C)CCCc2cnc3ccccc3c2)/C=C/[C@H](OC(C)=O)[C@H](C)C[C@H](CC=O)[C@H](O[C@@H]2O[C@H](C)[C@@H](O[C@H]3C[C@@](C)(O)[C@@H](OC(=O)CC)[C@H](C)O3)[C@H](N(C)C)[C@H]2O)[C@H]1OC
[1]
  MIC: 0.39 µg/mL (≈ 0.364 µM)
[2]
  MIC: 0.78 µg/mL (≈ 0.727 µM)
[3]
  MIC: 0.2 µg/mL (≈ 0.187 µM)
[4]
  MIC: 25 µg/mL (≈ 23.3 µM)
[5]
  MIC: 0.39 µg/mL (≈ 0.364 µM)
[6]
  MIC: 0.2 µg/mL (≈ 0.187 µM)
[7]
  MIC: > 100 µg/mL
[8]
  MIC: > 100 µg/mL
[9]
  MIC: 0.1 µg/mL (≈ 0.0933 µM)
[10]
  MIC: 0.1 µg/mL (≈ 0.0933 µM)
[11]
  MIC: 12.5 µg/mL (≈ 11.7 µM)
[12]
  MIC: 3.13 µg/mL (≈ 2.92 µM)
[13]
  MIC: 0.39 µg/mL (≈ 0.364 µM)
[14]
  MIC: 0.05 µg/mL (≈ 0.0466 µM)
[15]
  MIC: > 100 µg/mL

## CCC(=O)O[C@@H]1CC(=O)O[C@H](C)C[C@H](O)[C@H](N(C)CCCCCCCc2ccccc2)/C=C/[C@H](OC(C)=O)[C@H](C)C[C@H](CC=O)[C@H](O[C@@H]2O[C@H](C)[C@@H](O[C@H]3C[C@@](C)(O)[C@@H](OC(=O)CC)[C@H](C)O3)[C@H](N(C)C)[C@H]2O)[C@H]1OC
[1]
  MIC: 1.56 µg/mL (≈ 1.45 µM)
[2]
  MIC: 3.13 µg/mL (≈ 2.91 µM)
[3]
  MIC: 0.78 µg/mL (≈ 0.724 µM)
[4]
  MIC: 25 µg/mL (≈ 23.2 µM)
[5]
  MIC: 0.78 µg/mL (≈ 0.724 µM)
[6]
  MIC: 0.78 µg/mL (≈ 0.724 µM)
[7]
  MIC: 100 µg/mL (≈ 92.8 µM)
[8]
  MIC: 25 µg/mL (≈ 23.2 µM)
[9]
  MIC: 0.39 µg/mL (≈ 0.362 µM)
[10]
  MIC: 0.39 µg/mL (≈ 0.362 µM)
[11]
  MIC: 12.5 µg/mL (≈ 11.6 µM)
[12]
  MIC: 12.5 µg/mL (≈ 11.6 µM)
[13]
  MIC: 1.56 µg/mL (≈ 1.45 µM)
[14]
  MIC: 0.39 µg/mL (≈ 0.362 µM)
[15]
  MIC: 25 µg/mL (≈ 23.2 µM)

## CCC(=O)O[C@@H]1CC(=O)O[C@H](C)C[C@H](O)[C@H](N(C)CCCc2ccccc2)/C=C/[C@H](OC(C)=O)[C@H](C)C[C@H](CC=O)[C@H](O[C@@H]2O[C@H](C)[C@@H](O)[C@H](N(C)C)[C@H]2O)[C@H]1OC
[1]
  MIC: 1.56 µg/mL (≈ 1.9 µM)
[2]
  MIC: 0.025 µg/mL (≈ 0.0305 µM)
[3]
  MIC: 1.56 µg/mL (≈ 1.9 µM)
[4]
  MIC: 3.13 µg/mL (≈ 3.81 µM)
[5]
  MIC: 0.78 µg/mL (≈ 0.95 µM)
[6]
  MIC: 0.78 µg/mL (≈ 0.95 µM)
[7]
  MIC: > 100 µg/mL
[8]
  MIC: > 100 µg/mL
[9]
  MIC: 0.39 µg/mL (≈ 0.475 µM)
[10]
  MIC: 0.39 µg/mL (≈ 0.475 µM)
[11]
  MIC: > 100 µg/mL
[12]
  MIC: 0.39 µg/mL (≈ 0.475 µM)
[13]
  MIC: 0.39 µg/mL (≈ 0.475 µM)
[14]
  MIC: 0.2 µg/mL (≈ 0.244 µM)
[15]
  MIC: > 100 µg/mL

## CCC(=O)O[C@@H]1CC(=O)O[C@H](C)C[C@H](O)[C@H](N(C)Cc2ccccc2)/C=C/[C@H](OC(C)=O)[C@H](C)C[C@H](CC=O)[C@H](O[C@@H]2O[C@H](C)[C@@H](O[C@H]3C[C@@](C)(O)[C@@H](OC(=O)CC)[C@H](C)O3)[C@H](N(C)C)[C@H]2O)[C@H]1OC
[1]
  MIC: 0.39 µg/mL (≈ 0.393 µM)
[2]
  MIC: 0.39 µg/mL (≈ 0.393 µM)
[3]
  MIC: 0.2 µg/mL (≈ 0.201 µM)
[4]
  MIC: 25 µg/mL (≈ 25.2 µM)
[5]
  MIC: 0.39 µg/mL (≈ 0.393 µM)
[6]
  MIC: 0.39 µg/mL (≈ 0.393 µM)
[7]
  MIC: > 100 µg/mL
[8]
  MIC: > 100 µg/mL
[9]
  MIC: 0.1 µg/mL (≈ 0.101 µM)
[10]
  MIC: 0.1 µg/mL (≈ 0.101 µM)
[11]
  MIC: 100 µg/mL (≈ 101 µM)
[12]
  MIC: 3.13 µg/mL (≈ 3.15 µM)
[13]
  MIC: 0.39 µg/mL (≈ 0.393 µM)
[14]
  MIC: 0.1 µg/mL (≈ 0.101 µM)
[15]
  MIC: > 100 µg/mL
